Test system: Fibroblast
Assay: Multiplex assay against human fibroblast
Assay type: toxicity, cell-based
In short: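 With compound added, live cells were imaged on a CQ1 microscope at 37°C and 5% CO2; staining with Hoechst33342, BioTracker Green Microtubule Cytoskeleton Dye, MitoTracker Red and Annexin V Alexa Fluor 680 had been done at seeding. The CellPathfinder machine-learning gating scheme split cells into Hoechst high-intensity objects or normal cells, normal cells into healthy, pyknosed or fragmented nuclei, and pyknosed cells into mitotic or apoptotic. The tubulin, mitochondrial-mass and membrane-permeability phenotypes are per cents of healthy-nucleus cells.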

[1] = 12 h, 1 µM, compound concentration 1 uM, replicate 1
[2] = 12 h, 1 µM, compound concentration 1 uM, replicate 2
[3] = 12 h, 10 µM, compound concentration 10 uM, replicate 1
[4] = 12 h, 10 µM, compound concentration 10 uM, replicate 2
[5] = 24 h, 1 µM, compound concentration 1 uM, replicate 1
[6] = 24 h, 1 µM, compound concentration 1 uM, replicate 2
[7] = 24 h, 10 µM, compound concentration 10 uM, replicate 1
[8] = 24 h, 10 µM, compound concentration 10 uM, replicate 2
[9] = 48 h, 1 µM, compound concentration 1 uM, replicate 1
[10] = 48 h, 1 µM, compound concentration 1 uM, replicate 2
[11] = 48 h, 10 µM, compound concentration 10 uM, replicate 1
[12] = 48 h, 10 µM, compound concentration 10 uM, replicate 2

Cn1cc(C(=O)OCC2CCN(CCNS(C)(=O)=O)CC2)c2ccccc21
Population Apoptotic (%) [1]: 44% | Population Fragmented Nuclei (%) [1]: 13% | Population Healthy Nuclei (%) [1]: 71% | Population Hoechst High Intensity Objects (%) [1]: 1% | Population Membrane Permeable-Phenotype (%) [1]: 0% | Population Mitochondria Different-Phenotype (%) [1]: 3% | Population Mitotic Cells (%) [1]: 55% | Population Normal (%) [1]: 98% | Population Pyknosed Nuclei (%) [1]: 14% | Population Tubulin-Different-Phenotype (%) [1]: 23% | Total Cell Count [1]: 202 | Population Apoptotic (%) [2]: 33% | Population Fragmented Nuclei (%) [2]: 21% | Population Healthy Nuclei (%) [2]: 46% | Population Hoechst High Intensity Objects (%) [2]: 4% | Population Membrane Permeable-Phenotype (%) [2]: 9% | Population Mitochondria Different-Phenotype (%) [2]: 1% | Population Mitotic Cells (%) [2]: 66% | Population Normal (%) [2]: 95% | Population Pyknosed Nuclei (%) [2]: 32% | Population Tubulin-Different-Phenotype (%) [2]: 37% | Total Cell Count [2]: 164 | Population Apoptotic (%) [3]: 48% | Population Fragmented Nuclei (%) [3]: 29% | Population Healthy Nuclei (%) [3]: 55% | Population Hoechst High Intensity Objects (%) [3]: 3% | Population Membrane Permeable-Phenotype (%) [3]: 0% | Population Mitochondria Different-Phenotype (%) [3]: 9% | Population Mitotic Cells (%) [3]: 51% | Population Normal (%) [3]: 96% | Population Pyknosed Nuclei (%) [3]: 14% | Population Tubulin-Different-Phenotype (%) [3]: 41% | Total Cell Count [3]: 207 | Population Apoptotic (%) [4]: 25% | Population Fragmented Nuclei (%) [4]: 32% | Population Healthy Nuclei (%) [4]: 51% | Population Hoechst High Intensity Objects (%) [4]: 5% | Population Membrane Permeable-Phenotype (%) [4]: 5% | Population Mitochondria Different-Phenotype (%) [4]: 7% | Population Mitotic Cells (%) [4]: 75% | Population Normal (%) [4]: 94% | Population Pyknosed Nuclei (%) [4]: 16% | Population Tubulin-Different-Phenotype (%) [4]: 47% | Total Cell Count [4]: 184 | Population Apoptotic (%) [5]: 31% | Population Fragmented Nuclei (%) [5]: 13% | Population Healthy Nuclei (%) [5]: 74% | Population Hoechst High Intensity Objects (%) [5]: 5% | Population Membrane Permeable-Phenotype (%) [5]: 0% | Population Mitochondria Different-Phenotype (%) [5]: 0% | Population Mitotic Cells (%) [5]: 68% | Population Normal (%) [5]: 94% | Population Pyknosed Nuclei (%) [5]: 11% | Population Tubulin-Different-Phenotype (%) [5]: 23% | Total Cell Count [5]: 201 | Population Apoptotic (%) [6]: 30% | Population Fragmented Nuclei (%) [6]: 25% | Population Healthy Nuclei (%) [6]: 47% | Population Hoechst High Intensity Objects (%) [6]: 2% | Population Membrane Permeable-Phenotype (%) [6]: 7% | Population Mitochondria Different-Phenotype (%) [6]: 6% | Population Mitotic Cells (%) [6]: 69% | Population Normal (%) [6]: 97% | Population Pyknosed Nuclei (%) [6]: 26% | Population Tubulin-Different-Phenotype (%) [6]: 48% | Total Cell Count [6]: 168 | Population Apoptotic (%) [7]: 80% | Population Fragmented Nuclei (%) [7]: 33% | Population Healthy Nuclei (%) [7]: 53% | Population Hoechst High Intensity Objects (%) [7]: 5% | Population Membrane Permeable-Phenotype (%) [7]: 0% | Population Mitochondria Different-Phenotype (%) [7]: 3% | Population Mitotic Cells (%) [7]: 20% | Population Normal (%) [7]: 94% | Population Pyknosed Nuclei (%) [7]: 13% | Population Tubulin-Different-Phenotype (%) [7]: 42% | Total Cell Count [7]: 201 | Population Apoptotic (%) [8]: 41% | Population Fragmented Nuclei (%) [8]: 40% | Population Healthy Nuclei (%) [8]: 43% | Population Hoechst High Intensity Objects (%) [8]: 4% | Population Membrane Permeable-Phenotype (%) [8]: 3% | Population Mitochondria Different-Phenotype (%) [8]: 5% | Population Mitotic Cells (%) [8]: 58% | Population Normal (%) [8]: 95% | Population Pyknosed Nuclei (%) [8]: 16% | Population Tubulin-Different-Phenotype (%) [8]: 52% | Total Cell Count [8]: 188 | Population Apoptotic (%) [9]: 54% | Population Fragmented Nuclei (%) [9]: 14% | Population Healthy Nuclei (%) [9]: 72% | Population Hoechst High Intensity Objects (%) [9]: 5% | Population Membrane Permeable-Phenotype (%) [9]: 0% | Population Mitochondria Different-Phenotype (%) [9]: 1% | Population Mitotic Cells (%) [9]: 45% | Population Normal (%) [9]: 94% | Population Pyknosed Nuclei (%) [9]: 12% | Population Tubulin-Different-Phenotype (%) [9]: 23% | Total Cell Count [9]: 197 | Population Apoptotic (%) [10]: 52% | Population Fragmented Nuclei (%) [10]: 33% | Population Healthy Nuclei (%) [10]: 54% | Population Hoechst High Intensity Objects (%) [10]: 4% | Population Membrane Permeable-Phenotype (%) [10]: 5% | Population Mitochondria Different-Phenotype (%) [10]: 2% | Population Mitotic Cells (%) [10]: 47% | Population Normal (%) [10]: 95% | Population Tubulin-Different-Phenotype (%) [10]: 43% | Total Cell Count [10]: 177 | Population Apoptotic (%) [11]: 68% | Population Fragmented Nuclei (%) [11]: 28% | Population Healthy Nuclei (%) [11]: 58% | Population Hoechst High Intensity Objects (%) [11]: 9% | Population Membrane Permeable-Phenotype (%) [11]: 0% | Population Mitochondria Different-Phenotype (%) [11]: 9% | Population Mitotic Cells (%) [11]: 32% | Population Normal (%) [11]: 90% | Population Pyknosed Nuclei (%) [11]: 13% | Population Tubulin-Different-Phenotype (%) [11]: 49% | Total Cell Count [11]: 199 | Population Apoptotic (%) [12]: 50% | Population Fragmented Nuclei (%) [12]: 40% | Population Healthy Nuclei (%) [12]: 46% | Population Hoechst High Intensity Objects (%) [12]: 6% | Population Membrane Permeable-Phenotype (%) [12]: 2% | Population Mitochondria Different-Phenotype (%) [12]: 8% | Population Mitotic Cells (%) [12]: 50% | Population Normal (%) [12]: 93% | Population Pyknosed Nuclei (%) [12]: 12% | Population Tubulin-Different-Phenotype (%) [12]: 60% | Total Cell Count [12]: 190

Source: ChEMBL document CHEMBL5058577, “EUbOPEN Chemogenomics Library 2 (Multiplex)” (2022)
